The source made the active and inactive calls. The rule behind the calls is not given here.
Assays:
NIH3T3 [1] = assay: Cytoprotective activity against UV-induced apoptosis in mouse NIH/3T3 cells assessed as viable cells at 40 uM preincubated for 20 hrs followed by UV irradiation for 5 mins and measured after 24 hrs by flow cytometric analysis (reference value: 12.6%); type: functional; conditions: NIH3T3, light or radiation study, read-out: Activity
[2] = biological target: T1, Sphingomyelin phosphodiesterase (Mus musculus) (UniProt Q04519); assay: Inhibition of acid sphingomyelinase in mouse NIH/3T3 cells assessed as increase in […] level at 5 uM after 20 hrs by LC-MS/MS analysis relative to control; type: cell-based; design: scale not given: the % may be the effect or the level left
T1 sequence (whole entry): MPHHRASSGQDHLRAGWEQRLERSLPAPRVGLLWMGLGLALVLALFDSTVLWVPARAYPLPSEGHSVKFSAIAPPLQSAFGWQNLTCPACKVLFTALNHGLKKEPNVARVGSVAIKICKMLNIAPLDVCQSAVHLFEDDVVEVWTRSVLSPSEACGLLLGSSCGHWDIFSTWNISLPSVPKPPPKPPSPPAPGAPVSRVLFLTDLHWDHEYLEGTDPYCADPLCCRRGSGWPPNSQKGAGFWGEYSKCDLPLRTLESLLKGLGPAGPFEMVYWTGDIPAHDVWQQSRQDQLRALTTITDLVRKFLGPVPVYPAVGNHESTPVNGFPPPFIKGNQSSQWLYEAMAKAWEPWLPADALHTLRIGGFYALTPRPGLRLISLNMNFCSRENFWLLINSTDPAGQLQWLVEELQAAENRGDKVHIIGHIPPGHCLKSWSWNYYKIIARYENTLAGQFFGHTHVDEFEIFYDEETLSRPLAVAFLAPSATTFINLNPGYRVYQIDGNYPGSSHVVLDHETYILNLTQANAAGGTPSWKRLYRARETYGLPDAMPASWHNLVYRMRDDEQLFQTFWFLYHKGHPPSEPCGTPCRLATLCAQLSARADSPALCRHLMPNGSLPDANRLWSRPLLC
In short: (§1)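 NIH3T3 cells in DMEM with 10% FBS, 37 °C, 5% CO₂; at 90% confluence given fresh medium plus inhibitor (5, 10, 20 µM) for 20 h; total ceramides and sphingomyelin quantified by LC-MS-MS versus untreated control; mean ± SD of three independent experiments, Student's t-test.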

NIH3T3 [3] = assay: Cytoprotective activity against UV-induced apoptosis in mouse NIH/3T3 cells assessed as viable cells at 60 uM preincubated for 20 hrs followed by UV irradiation for 5 mins and measured after 24 hrs by flow cytometric analysis (reference value: 12.6%); type: functional; conditions: NIH3T3, light or radiation study, read-out: Activity
[4] = biological target: T1, Sphingomyelin phosphodiesterase (Mus musculus); assay: Inhibition of acid sphingomyelinase in mouse NIH/3T3 cells assessed as ceramide levels at 20 uM after 20 hrs by LC-MS/MS analysis relative to control; type: cell-based; in short: as §1
NIH3T3 [5] = assay: Cytoprotective activity against UV-induced apoptosis in mouse NIH/3T3 cells assessed as late apoptotic cells at 20 uM preincubated for 20 hrs followed by UV irradiation for 5 mins and measured after 24 hrs by flow cytometric analysis (reference value: 6.4%); type: functional
NIH3T3 [6] = assay: Cytoprotective activity against UV-induced apoptosis in mouse NIH/3T3 cells assessed as viable cells at 10 uM preincubated for 20 hrs followed by UV irradiation for 5 mins and measured after 24 hrs by flow cytometric analysis (reference value: 12.6%); type: functional; conditions: NIH3T3, light or radiation study, read-out: Activity
[7] = biological target: T2, Sphingomyelin phosphodiesterase (Homo sapiens) (UniProt P17405); assay: Competitive inhibition of acid sphingomyelinase in human HuH7 cell lysate using varying levels of NBD-sphingomyelin as substrate at 0.5 to 5 uM after 30 mins by Lineweaver-Burk analysis; conditions: in the assay text read “after 10 mins” for “after 30 mins”
T2 sequence (whole entry): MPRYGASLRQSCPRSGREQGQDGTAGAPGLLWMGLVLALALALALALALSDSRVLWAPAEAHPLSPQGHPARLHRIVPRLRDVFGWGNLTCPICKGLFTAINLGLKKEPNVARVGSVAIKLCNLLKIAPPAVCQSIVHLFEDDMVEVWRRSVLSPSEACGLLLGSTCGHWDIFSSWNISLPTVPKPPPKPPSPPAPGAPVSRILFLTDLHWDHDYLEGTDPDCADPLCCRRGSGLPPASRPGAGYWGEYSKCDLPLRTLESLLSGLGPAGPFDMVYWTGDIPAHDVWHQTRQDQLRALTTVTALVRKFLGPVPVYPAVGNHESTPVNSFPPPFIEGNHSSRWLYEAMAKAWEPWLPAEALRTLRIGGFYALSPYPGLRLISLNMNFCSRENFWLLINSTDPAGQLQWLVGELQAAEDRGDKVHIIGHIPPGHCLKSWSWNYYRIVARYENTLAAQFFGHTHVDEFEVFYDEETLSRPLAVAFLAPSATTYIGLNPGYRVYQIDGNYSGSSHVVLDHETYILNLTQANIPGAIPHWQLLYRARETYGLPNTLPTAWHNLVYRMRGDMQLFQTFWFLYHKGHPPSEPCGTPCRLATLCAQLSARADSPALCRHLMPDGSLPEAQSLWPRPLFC
In short: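 Kinetics using the lysate ASM protocol, NBD-SM at 1.35, 1.89, 2.70, 4.54 and 13.5 µM per inhibitor level (0.5, 1.0, 5 µM); reaction stopped after 10 min; NBD-ceramide quantified by HPLC against a standard curve; Lineweaver-Burk plots by linear regression; triplicate.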

NIH3T3 [8] = assay: Cytoprotective activity against UV-induced apoptosis in mouse NIH/3T3 cells assessed as necrotic cells preincubated for 20 hrs followed by UV irradiation for 5 mins and measured after 24 hrs by flow cytometric analysis; type: functional, cell-based
In short: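 NIH3T3 cells grown in DMEM plus 10% FBS at 37 °C and 5% CO₂, seeded in 6-well plates and left overnight. Inhibitor (0–60 µM, DMSO solvent) added for 20 h. Medium replaced, then UV at peak 315 nm, 0.29 mW/cm² for 5 min. Cells kept with inhibitor 24 h more before flow cytometry by quadrant regions. Untreated, unirradiated cells served as control. Three independent experiments.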

NIH3T3 [9] = assay: Cytoprotective activity against UV-induced apoptosis in mouse NIH/3T3 cells assessed as early apoptotic cells at 60 uM preincubated for 20 hrs followed by UV irradiation for 5 mins and measured after 24 hrs by flow cytometric analysis (reference value: 79.5%); type: functional
NIH3T3 [10] = assay: Cytoprotective activity against UV-induced apoptosis in mouse NIH/3T3 cells assessed as necrotic cells at 60 uM preincubated for 20 hrs followed by UV irradiation for 5 mins and measured after 24 hrs by flow cytometric analysis (reference value: 1.5%); type: functional
NIH3T3 [11] = assay: Cytoprotective activity against UV-induced apoptosis in mouse NIH/3T3 cells assessed as early apoptotic cells at 10 uM preincubated for 20 hrs followed by UV irradiation for 5 mins and measured after 24 hrs by flow cytometric analysis (reference value: 79.5%); type: functional
NIH3T3 [12] = assay: Cytotoxicity against mouse NIH/3T3 cells after 24 hrs by MTT assay; type: cell-based; conditions: NIH3T3, 24 h
[13] = biological target: T1, Sphingomyelin phosphodiesterase (Mus musculus); assay: Inhibition of acid sphingomyelinase in mouse NIH/3T3 cells assessed as increase in […] level at 20 uM after 20 hrs by LC-MS/MS analysis relative to control; type: cell-based; design: scale not given: the % may be the effect or the level left; in short: as §1

- Activity [2]: 31.9%
- inhibition [4]: 42.6%
- inhibition [7]: Active
- Activity [13]: 37.5%
Compound: CCCCCCCCCCOc1cc(C(=O)NO)ccc1OC
- viability at 40 µM (NIH3T3 [1]): 50.9%
- viability at 60 µM (NIH3T3 [3]): 36.2%
- Activity (NIH3T3 [5]): 8.4%
- viability at 10 µM (NIH3T3 [6]): 46.9%
- Activity (NIH3T3 [8]): Dose-dependent effect
- Activity (NIH3T3 [9]): 55.7%
- Activity (NIH3T3 [10]): 0.6%
- Activity (NIH3T3 [11]): 42.1%
- IC50 (NIH3T3 [12]): 51.4 µM
